Data as given in article PMC7982424 (Acta Pharmaceutica Sinica. B, 2020).
“Also recorded” adds a separate entry of the source. Where a SMILES comes first, the peptide text is derived from it. The star is where a group is joined. Bz = O=C(c1ccccc1)*; NHPh = c1ccc(N*)cc1

Experiments:
HIV-1NL4-3 = test: Anti-HIV-1 assay in TZM-GFP cells; type: cell-based; settings: for inhibition at 2 µM: Human immunodeficiency virus 1, read-out: Inhibition at 2 μmol/L; for inhibition at 20 µM: Human immunodeficiency virus 1, read-out: Inhibition at 20 μmol/L; for Inhibition at 2 μmol/L: 2 μmol/L compound
Method in brief: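 TZM-GFP cells seeded at 1 × 10^4 per well; after 24 h, medium replaced with test compound at 20 μmol/L, with actives retested at 2 μmol/L. HIV-1NL4-3 (HEK 293FT-transfection stock, MT2-propagated, PEG-concentrated) added at MOI 1 24 h later. After 48 h, GFP-positive cells counted by imaging; inhibition relative to DMSO controls. Duplicates, at least two independent experiments.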

Cytotoxicity assay = type: cell-based; settings: human, TZM-GFP cells
Method in brief: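 TZM-GFP cells were plated at 1 × 10^4 cells per well and exposed continuously to increasing concentrations of test compound for 72 h. Viable cells were counted by XTT. CC50 came from a log(inhibitor) vs normalized response, variable-slope fit for each independent assay, then averaged. Runs were in duplicate across at least two independent experiments; mean ± SD.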

SMILES	antiviral activity against HIV-1 (in words) (HIV-1NL4-3; HIV-1 in TZM-GFP cells)	CC50 at 72 h (Cytotoxicity assay) [µM]	inhibition at 2 µM (HIV-1NL4-3) [%]	inhibition at 20 µM (HIV-1NL4-3) [%]	Inhibition at 2 μmol/L (HIV-1NL4-3; HIV-1 in TZM-GFP cells)	Inhibition at 20 μmol/L (HIV-1NL4-3; 20 μmol/L compound, HIV-1 in TZM-GFP cells)
CN(C(=O)[C@H](Cc1ccccc1)NC(=O)CC1NC(=O)NC1=O)c1ccccc1 (stereo partly drawn) [Compound 2, (2S)-2-(2-(2,5-Dioxoimidazolidin-4-yl)acetamido)-N-methyl-N,3-diphenylpropanamide]	completely inactive	> 50				
Cc1ccc(N(C)C(=O)[C@H](Cc2ccccc2)NC(=O)CC2NC(=O)NC2=O)cc1 (stereo partly drawn) [Compound 3, (2S)-2-(2-(2,5-Dioxoimidazolidin-4-yl)acetamido)-N-methyl-3-phenyl-N-(p-tolyl)propanamide]		> 50	2	62		
CN(C(=O)[C@H](Cc1ccccc1)NC(=O)CC1NC(=O)NC1=O)c1ccc(Cl)cc1 (stereo partly drawn) [Compound 4, (2S)-N-(4-Chlorophenyl)-2-(2-(2,5-dioxoimidazolidin-4-yl)acetamido)-N-methyl-3-phenylpropanamide]		> 50	17	96	inhibited HIV-1 weakly	almost completely
CN(C(=O)[C@H](Cc1ccccc1)NC(=O)CC1NC(=O)NC1=O)c1cccc(Cl)c1 (stereo partly drawn) [Compound 5, (2S)-N-(3-Chlorophenyl)-2-(2-(2,5-dioxoimidazolidin-4-yl)acetamido)-N-methyl-3-phenylpropanamide]		> 50				
CN(C(=O)[C@H](Cc1ccccc1)NC(=O)CC1NC(=O)NC1=O)c1ccc(F)cc1 (stereo partly drawn) [Compound 6, (2S)-2-(2-(2,5-Dioxoimidazolidin-4-yl)acetamido)-N-(4-fluorophenyl)-N-methyl-3-phenylpropanamide]		> 50				
CN(C(=O)[C@H](Cc1ccccc1)NC(=O)CC1NC(=O)NC1=O)c1cccc(F)c1 (stereo partly drawn) [Compound 7, (2S)-2-(2-(2,5-Dioxoimidazolidin-4-yl)acetamido)-N-(3-fluorophenyl)-N-methyl-3-phenylpropanamide]		> 50				
Cc1cn(CC(=O)N[C@@H](Cc2ccccc2)C(=O)N(C)c2ccccc2)c(=O)[nH]c1=O [Compound 8, (S)-N-Methyl-2-(2-(5-methyl-2,4-dioxo-3,4-dihydropyrimidin-1(2H)-yl)acetamido)-N,3-diphenylpropanamide]		> 50	35	95	exhibited inhibition	
Cc1ccc(N(C)C(=O)[C@H](Cc2ccccc2)NC(=O)Cn2cc(C)c(=O)[nH]c2=O)cc1 [Compound 9, (S)-N-Methyl-2-(2-(5-methyl-2,4-dioxo-3,4-dihydropyrimidin-1(2H)-yl)acetamido)-3-phenyl-N-(p-tolyl)propanamide]		> 50	7	85		
Cc1cn(CC(=O)N[C@@H](Cc2ccccc2)C(=O)N(C)c2cccc(Cl)c2)c(=O)[nH]c1=O [Compound 11, (S)-N-(3-Chlorophenyl)-N-methyl-2-(2-(5-methyl-2,4-dioxo-3,4-dihydropyrimidin-1(2H)-yl)acetamido)-3-phenylpropanamide]		> 50	37	95	exhibited inhibition	
Cc1cn(CC(=O)N[C@@H](Cc2ccccc2)C(=O)N(C)c2ccc(F)cc2)c(=O)[nH]c1=O [Compound 12, (S)-N-(4-Fluorophenyl)-N-methyl-2-(2-(5-methyl-2,4-dioxo-3,4-dihydropyrimidin-1(2H)-yl)acetamido)-3-phenylpropanamide]		> 50	6	94		
Cc1cn(CC(=O)N[C@@H](Cc2ccccc2)C(=O)N(C)c2cccc(F)c2)c(=O)[nH]c1=O [Compound 13, (S)-N-(3-Fluorophenyl)-N-methyl-2-(2-(5-methyl-2,4-dioxo-3,4-dihydropyrimidin-1(2H)-yl)acetamido)-3-phenylpropanamide]		> 50	0	74		
Cc1cn(CC(=O)N[C@@H](Cc2ccccc2)C(=O)N(C)c2cccc(Br)c2)c(=O)[nH]c1=O [Compound 14, (S)-N-(3-Bromophenyl)-N-methyl-2-(2-(5-methyl-2,4-dioxo-3,4-dihydropyrimidin-1(2H)-yl)acetamido)-3-phenylpropanamide]		> 50	22	100	exhibited inhibition	
Cc1cn(CC(=O)N[C@@H](Cc2ccccc2)C(=O)N(C)c2cccc(C(F)(F)F)c2)c(=O)[nH]c1=O [Compound 15, (S)-N-Methyl-2-(2-(5-methyl-2,4-dioxo-3,4-dihydropyrimidin-1(2H)-yl)acetamido)-3-phenyl-N-(3-(trifluoromethyl)phenyl)propanamide]		> 50	28	95	exhibited inhibition	
Cc1cn(CC(=O)N[C@@H](C(=O)N(C)c2ccccc2)c2ccccc2)c(=O)[nH]c1=O [Compound 16, (R)-N-Methyl-2-(2-(5-methyl-2,4-dioxo-3,4-dihydropyrimidin-1(2H)-yl)acetamido)-N,2-diphenylacetamide]	did not inhibit HIV-1	> 50				
CN(C(=O)[C@H](Cc1ccccc1)NC(=O)c1c[nH]c(=O)[nH]c1=O)c1ccccc1 [Compound 17, (S)-N-(1-(Methyl(phenyl)amino)-1-oxo-3-phenylpropan-2-yl)-2,4-dioxo-1,2,3,4-tetrahydropyrimidine-5-carboxamide]	lack of antiviral activity; also recorded: completely inactive	> 50				
CN(C(=O)[C@H](Cc1ccccc1)NC(=O)CNC(=O)c1ccccc1)c1cccc(Cl)c1 [Compound 21, (S)-N-(2-((1-((3-Chlorophenyl)(methyl)amino)-1-oxo-3-phenylpropan-2-yl)amino)-2-oxoethyl)benzamide]		> 50	40	95		
CN(C(=O)[C@H](Cc1ccccc1)NC(=O)CNC(=O)c1ccccc1)c1ccc(F)cc1 [Compound 22, (S)-N-(2-((1-((4-Fluorophenyl)(methyl)amino)-1-oxo-3-phenylpropan-2-yl)amino)-2-oxoethyl)benzamide]		> 50	12	97		
CN(C(=O)[C@H](Cc1ccccc1)NC(=O)CNC(=O)c1ccccc1)c1cccc(Br)c1 [Compound 24, (S)-N-(2-((1-((3-Bromophenyl)(methyl)amino)-1-oxo-3-phenylpropan-2-yl)amino)-2-oxoethyl)benzamide]		> 50	38	97		
CN(C(=O)[C@H](Cc1ccccc1)NC(=O)CNC(=O)c1ccccc1)c1cccc(C(F)(F)F)c1 [Compound 25, (S)-N-(2-((1-(Methyl(3-(trifluoromethyl)phenyl)amino)-1-oxo-3-phenylpropan-2-yl)amino)-2-oxoethyl)benzamide]		> 50	19	89		
O=C(CNC(=O)c1ccccc1)N[C@@H](Cc1ccccc1)C(=O)N1CCC[C@H]1C(=O)Nc1ccccc1 [Compound 27, (S)-1-(Benzoylglycyl-L-phenylalanyl)-N-phenylpyrrolidine-2-carboxamide] (Bz-Gly-Phe-Pro-NHPh)		> 50				
